Measured values collected from several papers.
Protocols differ between the studies behind these lines.
Read-out: metabolic stability

| SMILES | host | medium | concentration | time | pH | quantity | result |
| --- | --- | --- | --- | --- | --- | --- | --- |
| Cc1cc(C)nc(Nc2ncc(C(=O)NCCc3c(C)[nH]c4ccccc34)cn2)c1 | mouse | liver microsomes | 1 µM | – | – | microsomal CLint | 148 µL/min/mg |
| NC(=O)[C@@H]1CC(F)(F)CN1C(=O)c1ccc(N2CC(F)(F)C2)c(OCC2CC2)n1 | mouse | hepatocytes | – | – | – | hepatocyte CLint | 59 µL/min/10⁶ cells |
| Cc1cc(Cl)c(Cl)cc1NC(=O)c1ccc(N2CCNCC2)c(C#N)c1 | CD-1 mouse | liver microsomes | 1 µM | 1 h | pH 7.4 | scaled CLint | 29 mL/min/kg |
| Cc1ccc(F)c2cc(C(=O)N[C@@H]3CCC[C@H](N4CC[C@H](N(C)S(C)(=O)=O)C4)C3)[nH]c12 | mouse | hepatocytes | 0.5 µM | 1 h | – | scaled CLint | 721 mL/min/kg |
| Cc1nc([C@@](C)(CC2CC2)NC(=O)c2cc(OCC(F)(F)F)c(C3CC3)cn2)no1 | mouse | hepatocytes | – | – | – | hepatocyte CLint | 27 µL/min/10⁶ cells |
| C[C@H]1COCCN1c1nc(NCc2cccnc2C(F)(F)F)c2cccnc2n1 | mouse | hepatocytes | – | – | – | hepatocyte CLint | 8.9 µL/min/10⁶ cells |
| Cc1nc2c(=O)n(C)c(=O)nc-2n(C)n1 | mouse | liver microsomes | – | – | – | microsomal CLint | < 7.4 µL/min/mg |
| Cc1ncc2n1-c1ccc(Cl)cc1C(c1ccccc1F)=NC2 | male CD-1 mouse | liver microsomes | 1 µM | – | – | microsomal CLint | > 250 µL/min/mg |
